This note sets out measurements from ChEMBL document CHEMBL3407413, “Repositioning proton pump inhibitors as anticancer drugs by targeting the thioesterase domain of human fatty acid synthase” (J Med Chem, 2015).

Activity calls are given as the source filed them. No cut-off for these calls is given here.

Assay [1] concerns BXPC-3. Nature of the assay: Effect of survival of human BxPC3 cells at 3.75 uM by MTT assay. Format: functional, cell-based. A digest of the protocol: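 BxPC-3 pancreatic cancer cells given the supplement alone; growth read by MTT assay against a DMSO control; n = 3.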
Assay [2] deals with BXPC-3. Put plainly: Effect of FASN expression of human BxPC3 cells at 3.75 uM by Western blot analysis. Format: functional, cell-based. A digest of the protocol:
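BxPC-3 pancreatic cancer cells given the supplement; FASN protein read by Western blot, with actin as the loading control.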

The target in assay [3] is T1, Fatty acid synthase (Homo sapiens, UniProt P49327). Nature of the assay: Inhibition of purified recombinant FASN TE activity (unknown origin) using 4-MUH as substrate preincubated for 30 mins before substrate addition measured after 1 hr by fluorescence assay.
In assay [4] the test system is PANC-1. Nature of the assay: Inhibition of survival of human PANC1 cells after 10 to 14 days by crystal violet staining-based colony formation assay. Format: functional, cell-based. Summed up:
(§1)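 Cells seeded at 100/well (PANC-1, including stable vector- or wild-type FASN-transfected lines) or 200/well (BxPC-3) and grown 24 h. Then cultured continuously with PPIs or DMSO vehicle for 10–14 days, stained with crystal violet and colonies counted manually. Three independent experiments.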

In assay [5] the test system is PANC-1. Nature of the assay: Induction of apoptosis in human PANC1 cells assessed as cytoplasmic histone-associated DNA fragments after 72 hrs by ELISA method. Format: functional, cell-based.
The test system of assay [6] is BXPC-3. Nature of the assay: Induction of apoptosis in human BxPC3 cells assessed as PARP1 cleavage after 24 hrs by Western blot analysis. Format: functional, cell-based. Summed up:
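Harvested and analysed by Western blot with an antibody specific to cleaved PARP-1; actin as loading control.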

In assay [7] the test system is BXPC-3. Put plainly: Effect on pH homeostasis in human BxPC3 cells assessed as change in intracellular pH at 12.5 to 100 uM after 72 hrs by pHrodo red dye-based fluorescence assay. Format: functional, cell-based. A digest of the protocol:
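Loaded with pHrodo red intracellular pH dye and fluorescence read in-well. Fluorescence converted to pH using a calibration kit standard curve (fluorescence vs pH). Three independent experiments.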

In assay [8] the test system is BXPC-3. Put plainly: Effect on pH homeostasis in human BxPC3 cells assessed as change in extracellular pH at 100 uM after 72 hrs by pH metry. Format: functional, cell-based. Summed up: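 Culture medium was collected, cleared of cell debris by centrifugation, and measured with a pH meter.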
The test system of assay [9] is PANC-1. Nature of the assay: Effect on FASN expression in human PANC1 cells at 12.5 to 200 uM after 30 mins by Western blot analysis. Format: functional, cell-based.
Assay [10] relates to BXPC-3. Put plainly: Cytotoxicity against human BxPC3 cells by MTT assay in presence of 3.75 uM palmitate. It is filed as functional, cell-based.
The test system of assay [11] is BXPC-3. Put plainly: Induction of apoptosis in human BxPC3 cells in presence of 3.75 uM palmitate. Format: functional, cell-based.
Assay [12] relates to PANC-1. Put plainly: Inhibition of survival of wild-type FASN overexpressing human PANC1 cells after 10 to 14 days by crystal violet staining-based colony formation assay. It is filed as functional, cell-based. A digest of the protocol: as §1
Assay [13] has as its system PANC-1. Nature of the assay: Inhibition of survival of vector-transfected human PANC1 cells after 10 to 14 days by crystal violet staining-based colony formation assay. Format: functional, cell-based. Summed up:
as §1

Assay [14] addresses T1, Fatty acid synthase.
The target in assay [15] is T1, Fatty acid synthase. This is another data set of the same source.

T1 sequence (P49327 whole entry): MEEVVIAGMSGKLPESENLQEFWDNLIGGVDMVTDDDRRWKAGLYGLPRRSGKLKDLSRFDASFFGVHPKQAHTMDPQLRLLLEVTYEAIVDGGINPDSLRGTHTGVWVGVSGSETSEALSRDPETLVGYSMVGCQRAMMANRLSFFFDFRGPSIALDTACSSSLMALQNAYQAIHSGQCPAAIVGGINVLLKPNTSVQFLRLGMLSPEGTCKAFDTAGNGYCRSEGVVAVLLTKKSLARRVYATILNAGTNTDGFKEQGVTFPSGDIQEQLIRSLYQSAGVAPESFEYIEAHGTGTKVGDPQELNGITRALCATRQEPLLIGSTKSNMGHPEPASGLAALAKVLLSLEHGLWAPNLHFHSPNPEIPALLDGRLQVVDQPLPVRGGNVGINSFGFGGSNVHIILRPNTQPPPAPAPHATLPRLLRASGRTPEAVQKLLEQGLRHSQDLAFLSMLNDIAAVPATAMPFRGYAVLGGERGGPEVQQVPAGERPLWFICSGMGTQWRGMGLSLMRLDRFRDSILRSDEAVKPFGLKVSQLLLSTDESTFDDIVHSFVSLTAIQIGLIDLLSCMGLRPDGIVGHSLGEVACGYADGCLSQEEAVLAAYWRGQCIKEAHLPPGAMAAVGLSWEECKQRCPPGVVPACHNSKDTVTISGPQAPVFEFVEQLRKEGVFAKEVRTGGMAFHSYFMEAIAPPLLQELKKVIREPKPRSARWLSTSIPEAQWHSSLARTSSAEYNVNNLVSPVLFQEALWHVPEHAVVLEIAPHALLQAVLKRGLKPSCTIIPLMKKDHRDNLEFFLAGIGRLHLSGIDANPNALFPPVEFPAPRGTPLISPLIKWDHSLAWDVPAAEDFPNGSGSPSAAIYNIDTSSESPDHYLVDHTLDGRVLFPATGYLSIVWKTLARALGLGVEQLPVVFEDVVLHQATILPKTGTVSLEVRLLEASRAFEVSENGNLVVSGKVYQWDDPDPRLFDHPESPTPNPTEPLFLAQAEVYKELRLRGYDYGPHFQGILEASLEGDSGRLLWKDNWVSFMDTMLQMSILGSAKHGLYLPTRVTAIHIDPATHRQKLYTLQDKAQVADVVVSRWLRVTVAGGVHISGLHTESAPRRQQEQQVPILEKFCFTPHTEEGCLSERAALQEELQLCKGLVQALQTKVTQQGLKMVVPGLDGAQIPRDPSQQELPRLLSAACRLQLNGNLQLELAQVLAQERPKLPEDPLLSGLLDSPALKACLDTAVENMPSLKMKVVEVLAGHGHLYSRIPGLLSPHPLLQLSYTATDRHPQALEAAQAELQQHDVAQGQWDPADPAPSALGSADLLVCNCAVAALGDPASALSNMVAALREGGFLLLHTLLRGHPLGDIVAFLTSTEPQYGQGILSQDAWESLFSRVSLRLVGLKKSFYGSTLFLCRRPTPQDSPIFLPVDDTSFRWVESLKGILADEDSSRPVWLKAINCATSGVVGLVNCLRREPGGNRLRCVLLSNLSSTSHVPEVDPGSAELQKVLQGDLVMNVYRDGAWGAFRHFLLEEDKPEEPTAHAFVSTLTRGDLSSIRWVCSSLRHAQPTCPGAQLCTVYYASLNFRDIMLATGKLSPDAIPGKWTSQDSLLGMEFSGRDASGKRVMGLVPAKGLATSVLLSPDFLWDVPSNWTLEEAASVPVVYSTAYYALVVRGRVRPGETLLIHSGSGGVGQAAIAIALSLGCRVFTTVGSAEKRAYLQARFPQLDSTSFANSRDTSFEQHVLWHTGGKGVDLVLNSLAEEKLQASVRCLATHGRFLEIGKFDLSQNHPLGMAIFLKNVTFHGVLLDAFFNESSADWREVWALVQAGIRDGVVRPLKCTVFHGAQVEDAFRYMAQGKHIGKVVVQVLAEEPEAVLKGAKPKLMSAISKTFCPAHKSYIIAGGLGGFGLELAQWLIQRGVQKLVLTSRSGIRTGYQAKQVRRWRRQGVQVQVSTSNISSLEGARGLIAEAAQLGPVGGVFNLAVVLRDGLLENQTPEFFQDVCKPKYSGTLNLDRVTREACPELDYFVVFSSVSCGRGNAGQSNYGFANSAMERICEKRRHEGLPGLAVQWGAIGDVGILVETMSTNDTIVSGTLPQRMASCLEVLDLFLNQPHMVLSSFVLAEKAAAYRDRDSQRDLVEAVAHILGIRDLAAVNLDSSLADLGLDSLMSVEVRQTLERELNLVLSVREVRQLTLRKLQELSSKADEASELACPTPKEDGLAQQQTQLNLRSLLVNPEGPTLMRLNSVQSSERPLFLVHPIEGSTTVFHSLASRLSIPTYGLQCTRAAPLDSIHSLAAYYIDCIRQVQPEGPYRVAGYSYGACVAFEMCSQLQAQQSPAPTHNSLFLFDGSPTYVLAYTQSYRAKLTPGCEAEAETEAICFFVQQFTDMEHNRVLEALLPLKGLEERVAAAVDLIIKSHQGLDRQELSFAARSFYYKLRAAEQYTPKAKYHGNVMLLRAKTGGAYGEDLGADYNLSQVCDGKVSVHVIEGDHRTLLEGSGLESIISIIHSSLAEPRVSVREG

Turning to `CCCCCCCCCCCCCCCC(=O)O`, the result in the assay with BXPC-3 [1] and with BXPC-3 [2] was inactive.
Turning to `Cc1c(OCC(F)(F)F)ccnc1C[S+]([O-])c1nc2ccccc2[nH]1` (stereo unspecified) [LANSOPRAZOLE], the IC50 amounted to 46.7 µM at Fatty acid synthase [3], 93 µM against Fatty acid synthase [14] and 124 µM against Fatty acid synthase [15]. Moreover, the Ki on Fatty acid synthase [3] is 5.3 µM. Moreover, the inhibition entry in the assay on PANC-1 [4] was “Dose-dependent effect”. The Activity entry with PANC-1 [5] and with BXPC-3 [6] was “Dose-dependent effect” in each case. The result in the assay on BXPC-3 [7], with BXPC-3 [8], with PANC-1 [9], in the assay on BXPC-3 [10] and in the assay with BXPC-3 [11] was inactive. Further, the inhibition result in the assay with PANC-1 [12] was “Active”. Moreover, the inhibition entry in the assay with PANC-1 [13] is “inactive”.
